Experimental data from different studies.
Each line is one published result; the experiments were not run side by side.
CDK3 with cyclin E: Cyclin-dependent kinase 3, with cyclin E (CDK3, Homo sapiens, UniProt Q00526)
CDK3: Cyclin-dependent kinase 3 (CDK3, Homo sapiens, UniProt Q00526)

SMILES	target	observed	mode	method	tested at	quantity	result
O=C(Nc1cnn(-c2csc(C(=O)NC3COC3)c2)c1)Nc1ccccc1Cl	CDK3 with cyclin E	enzyme activity	inhibitor		5 µM	remaining activity	107%
Cc1cnc(NC2CCOCC2)nc1-n1cnc(C(=O)NC(CN)c2cc(F)cc(Cl)c2)c1 (stereo not shown)	CDK3 with cyclin E	enzyme activity	inhibitor	radiometric	1 µM	remaining activity	5%
CCN(CC)CCNC(=O)c1c(C)[nH]c(/C=C2\C(=O)Nc3ccc(F)cc32)c1C	CDK3 with cyclin E	enzyme activity	inhibitor		0.3 µM	inhibition	1%
O=C1Nc2ccc(Cl)cc2C1=Cc1cc(Cl)c(O)c(Cl)c1	CDK3 with cyclin E	cell-free assay			0.5 µM	remaining signal	85.4%
Cc1cc(-n2nc(Cc3cc(F)cc(C(F)(F)F)c3)nc2C)ccc1C(N)=O	CDK3	cell-free assay		competition with immobilised ligand	1 µM	remaining binding	100%
Cc1ccc(C(=O)NCc2ccsc2)cc1C#Cc1cn(C(C)C)c2ncnc(N)c12	CDK3 with cyclin E	enzyme activity	inhibitor		1 µM	activity vs control	98%
CC(C)(C)c1nc(-c2cccc(NS(=O)(=O)c3c(F)cccc3F)c2F)c(-c2ccnc(N)n2)s1	Cyclin-dependent kinase 3, with cyclin E1 (CDK3, Homo sapiens, UniProt Q00526)	enzyme activity	inhibitor	radiometric	1 µM	remaining activity	103%
COc1cc(-c2cn(C3CCc4c(F)cccc4N(CC(F)(F)F)C3=O)nn2)ccc1-n1cnc(C)c1 (stereo not shown)	CDK3	cell-free assay		competition with immobilised ligand	1 µM	remaining binding	100%
CCCS(=O)(=O)Nc1ccc(F)c(C(=O)c2c[nH]c3ncc(-c4ccc(Cl)cc4)cc23)c1F	CDK3 with cyclin E	enzyme activity	inhibitor		1 µM	inhibition	< 10%
Cc1ccc(C(=O)Nc2ccc(CN3CCN(C)CC3)c(C(F)(F)F)c2)cc1C#Cc1cnc2cccnn12	CDK3	enzyme activity	inhibitor		23.5 nM	remaining activity	95%
Cc1nccc(COC(=O)N2C[C@@H]3[C@@H](CNC(=O)c4ccc5[nH]nnc5c4)[C@@H]3C2)n1	CDK3	cell-free assay		competition with immobilised ligand	1 µM	remaining binding	97%
CNC(=O)c1cc(Oc2ccc(NC(=O)Nc3ccc(Cl)c(C(F)(F)F)c3)cc2)ccn1	CDK3 with cyclin E	enzyme activity	inhibitor		0.3 µM	inhibition	-6%
NS(=O)(=O)c1cc(NC(=O)Cc2ccccc2)ccc1Oc1cccc(Cl)c1	CDK3	cell-free assay		competition with immobilised ligand	1 µM	remaining binding	92%
Cc1ccc(-n2nc(C(C)(C)C)cc2NC(=O)Nc2ccc(OCCN3CCOCC3)c3ccccc23)cc1	CDK3 with cyclin E	enzyme activity	inhibitor		10 µM	inhibition	-10%
O=C(Nc1cnn(-c2csc(C(=O)NC3COC3)c2)c1)Nc1c(F)cccc1Cl	Cyclin-dependent kinase 3, with cyclin E2 (CDK3, Homo sapiens, UniProt Q00526)	enzyme activity	inhibitor		5 µM	remaining activity	109%
CS(=O)(=O)NCC[C@H](NC(=O)c1cncc2c1cnn2-c1ccc(F)cc1)c1ccnc(S(C)(=O)=O)c1	CDK3	cell-free assay		competition with immobilised ligand	1 µM	remaining binding	100%
